Experimental data published in publication PMC8295177 (Cancer discovery, 2021).
Several values for one entry are separate records, joined by “and”; a condition that tells them apart may be missing. Equal values may be shown once. Read-outs that look alike come from different tables or passages of the source.

Experiments:
[1] = system: unselected stage IV NSCLC; details: second-line monotherapy; cited from earlier work
EGFRex20ins mutants = details: cited from earlier work
[2] = system: patients with advanced NSCLC refractory to standard therapies; assay: Phase 1 dose-escalation study; type: in vivo
[3] = Plasma pharmacokinetics of mobocertinib in dose-escalation patients; type: in vivo, human; details: oral
Outline: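 Patients with NSCLC took oral capsules once daily in continuous 28-day cycles. Plasma was sampled at prespecified times after the first dose (Cycle 1, Day 1) and at steady state (Cycle 2, Day 1). Drug and active metabolites were quantified by validated LC-MS. Tmax, Cmax and AUC0–24 came from noncompartmental analysis. Effective half-life was derived from accumulation as a geometric mean.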

[4] = system: patients treated with mobocertinib 160 mg daily; assay: Safety and tolerability; type: in vivo, human; details: for Treatment-related TEAE Anemia, Any Grade / Treatment-related TEAE Anemia, Grade ≥3 / Treatment-related TEAE Decreased appetite, Any Grade / Treatment-related TEAE Decreased appetite, Grade ≥3 / Treatment-related TEAE Dermatitis acneiform, Any Grade / Treatment-related TEAE Dermatitis acneiform, Grade ≥3 / Treatment-related TEAE Diarrhea, Any Grade / Treatment-related TEAE Diarrhea, Grade ≥3 / Treatment-related TEAE Dry skin, Any Grade / Treatment-related TEAE Dry skin, Grade ≥3 / Treatment-related TEAE Dyspepsia, Any Grade / Treatment-related TEAE Dyspepsia, Grade ≥3 / Treatment-related TEAE Fatigue, Any Grade / Treatment-related TEAE Fatigue, Grade ≥3 / Treatment-related TEAE GERD, Any Grade / Treatment-related TEAE GERD, Grade ≥3 / Treatment-related TEAE Increased lipase, Any Grade / Treatment-related TEAE Increased lipase, Grade ≥3 / Treatment-related TEAE Nausea, Any Grade / Treatment-related TEAE Nausea, Grade ≥3 / Treatment-related TEAE Paronychia, Any Grade / Treatment-related TEAE Paronychia, Grade ≥3 / Treatment-related TEAE Pruritus, Any Grade / Treatment-related TEAE Pruritus, Grade ≥3 / Treatment-related TEAE Rash maculo-papular, Any Grade / Treatment-related TEAE Rash maculo-papular, Grade ≥3 / Treatment-related TEAE Rash, Any Grade / Treatment-related TEAE Rash, Grade ≥3 / Treatment-related TEAE Stomatitis, Any Grade / Treatment-related TEAE Stomatitis, Grade ≥3 / Treatment-related TEAE Vomiting, Any Grade / Treatment-related TEAE Vomiting, Grade ≥3: number (%) of patients
Outline: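 Safety pooled phase 1 and phase 2 patients who received at least one dose at an initial 160 mg daily, given orally in continuous 28-day cycles. Treatment-related TEAEs were tallied at any grade and at grade ≥3. The EGFRex20ins NSCLC subgroup came from dose escalation plus expansion cohort 1. Grade 3–4 toxicity led to withholding the drug, with up to two dose reductions allowed.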

[5] = system: previously treated NSCLC with EGFRex20ins mutations; assay: Investigator-assessed antitumor activity; type: in vivo, human; details: for Best confirmed response: Stable disease: observed ≥6 weeks after first dose
[6] = system: NSCLC with EGFRex20ins mutations; details: cited from earlier work
[7] = 28 patients with EGFRex20ins mutations treated at 160 mg daily
[8] = 136 patients treated at 160 mg daily
[9] = all patients treated at 160 mg daily (n=136)
[10] = patients with EGFRex20ins treated at 160 mg daily (n=28)
[11] = 80 mg total daily dose (n=9), includes 80 mg daily and 40 mg twice daily
[12] = 39 response-evaluable patients with advanced NSCLC and EGFRex20ins mutations, phase 1

## CC(=O)O[C@@]12CO[C@@H]1C[C@H](O)[C@@]1(C)C(=O)[C@H](O)C3=C(C)[C@@H](OC(=O)[C@H](O)[C@@H](NC(=O)OC(C)(C)C)c4ccccc4)C[C@@](O)([C@@H](OC(=O)c4ccccc4)[C@H]21)C3(C)C [Docetaxel]
[1]
  median duration of response: approximately 6 months

## C=CC(=O)N1CCC(Oc2cc3c(Nc4ccc(Cl)c(Cl)c4F)ncnc3cc2OC)CC1 [Poziotinib]
EGFRex20ins mutants
  inhibition of EGFRex20ins mutants in vitro: potent inhibition

## C=CC(=O)Nc1cc(Nc2ncc(C(=O)OC(C)C)c(-c3cn(C)c4ccccc34)n2)c(OC)cc1N(C)CCN(C)C [mobocertinib]
[2]; human, in vivo, po, 28 days
  recommended phase 2 dose (RP2D): 160 mg daily
[2]; oral, 28-day cycles, dose escalation 5-180 mg daily
  maximum tolerated dose (MTD): 160 mg daily
[3]; human, plasma
  half-life: 11 to 17 h
[3]; dose range 5 mg to 180 mg daily
  exposure (AUC0–24) dose dependence: approximately dose-proportional
[4]; [7]
  patients with AEs leading to discontinuation: 25%
  patients with AEs requiring dose interruption: 57%
  patients with AEs requiring dose reduction: 18%
[4]; [8]
  patients who experienced a treatment-emergent adverse event (TEAE): 99%
  patients with TEAEs considered related to mobocertinib treatment: 96%
  patients with TEAEs requiring discontinuation: 16%
  patients with TEAEs requiring dose interruption: 54%
  patients with TEAEs requiring dose reduction: 17%
  patients with grade 3 or higher treatment-related TEAEs: 40%
  patients with serious treatment-related TEAEs: 13%
  serious treatment-related TEAE diarrhea, patients: 4%
  serious treatment-related TEAE vomiting, patients: 4%
  treatment-related diarrhea, any grade, patients: 83%
  treatment-related diarrhea, grade ≥3, patients: 21%
  treatment-related nausea, any grade, patients: 43%
  treatment-related rash, any grade, patients: 33%
  treatment-related vomiting, any grade, patients: 26%
[4]; 136 patients treated at 160 mg daily (7/136)
  diarrhea leading to discontinuation, patients: 5%
[4]; [9]
  Treatment-related TEAE Anemia, Any Grade: 19 (14)
  Treatment-related TEAE Anemia, Grade ≥3: 3 (2)
  Treatment-related TEAE Decreased appetite, Any Grade: 29 (21)
  Treatment-related TEAE Decreased appetite, Grade ≥3: 1 (1)
  Treatment-related TEAE Dermatitis acneiform, Any Grade: 19 (14)
  Treatment-related TEAE Dermatitis acneiform, Grade ≥3: 1 (1)
  Treatment-related TEAE Diarrhea, Any Grade: 113 (83)
  Treatment-related TEAE Diarrhea, Grade ≥3: 28 (21)
  Treatment-related TEAE Dry skin, Any Grade: 30 (22)
  Treatment-related TEAE Dry skin, Grade ≥3: 0
  Treatment-related TEAE Dyspepsia, Any Grade: 16 (12)
  Treatment-related TEAE Dyspepsia, Grade ≥3: 0
  Treatment-related TEAE Fatigue, Any Grade: 28 (21)
  Treatment-related TEAE Fatigue, Grade ≥3: 2 (1)
  Treatment-related TEAE GERD, Any Grade: 17 (13)
  Treatment-related TEAE GERD, Grade ≥3: 0
  Treatment-related TEAE Increased lipase, Any Grade: 15 (11)
  Treatment-related TEAE Increased lipase, Grade ≥3: 7 (5)
  Treatment-related TEAE Nausea, Any Grade: 58 (43)
  Treatment-related TEAE Nausea, Grade ≥3: 5 (4)
  Treatment-related TEAE Paronychia, Any Grade: 22 (16)
  Treatment-related TEAE Paronychia, Grade ≥3: 0
  Treatment-related TEAE Pruritus, Any Grade: 14 (10)
  Treatment-related TEAE Pruritus, Grade ≥3: 0
  Treatment-related TEAE Rash maculo-papular, Any Grade: 22 (16)
  Treatment-related TEAE Rash maculo-papular, Grade ≥3: 1 (1)
  Treatment-related TEAE Rash, Any Grade: 45 (33)
  Treatment-related TEAE Rash, Grade ≥3: 1 (1)
  Treatment-related TEAE Stomatitis, Any Grade: 28 (21)
  Treatment-related TEAE Stomatitis, Grade ≥3: 5 (4)
  Treatment-related TEAE Vomiting, Any Grade: 36 (26)
  Treatment-related TEAE Vomiting, Grade ≥3: 5 (4)
[4]; [10]
  Treatment-related TEAE Anemia, Any Grade: 5 (18)
  Treatment-related TEAE Anemia, Grade ≥3: 0
  Treatment-related TEAE Decreased appetite, Any Grade: 11 (39)
  Treatment-related TEAE Decreased appetite, Grade ≥3: 0
  Treatment-related TEAE Dermatitis acneiform, Any Grade: 5 (18)
  Treatment-related TEAE Dermatitis acneiform, Grade ≥3: 0
  Treatment-related TEAE Diarrhea, Any Grade: 23 (82)
  Treatment-related TEAE Diarrhea, Grade ≥3: 9 (32)
  Treatment-related TEAE Dry skin, Any Grade: 5 (18)
  Treatment-related TEAE Dry skin, Grade ≥3: 0
  Treatment-related TEAE Dyspepsia, Any Grade: 6 (21)
  Treatment-related TEAE Dyspepsia, Grade ≥3: 0
  Treatment-related TEAE Fatigue, Any Grade: 4 (14)
  Treatment-related TEAE Fatigue, Grade ≥3: 1 (4)
  Treatment-related TEAE GERD, Any Grade: 3 (11)
  Treatment-related TEAE GERD, Grade ≥3: 0
  Treatment-related TEAE Increased lipase, Any Grade: 7 (25)
  Treatment-related TEAE Increased lipase, Grade ≥3: 2 (7)
  Treatment-related TEAE Nausea, Any Grade: 11 (39)
  Treatment-related TEAE Nausea, Grade ≥3: 3 (11)
  Treatment-related TEAE Paronychia, Any Grade: 8 (29)
  Treatment-related TEAE Paronychia, Grade ≥3: 0
  Treatment-related TEAE Pruritus, Any Grade: 5 (18)
  Treatment-related TEAE Pruritus, Grade ≥3: 0
  Treatment-related TEAE Rash maculo-papular, Any Grade: 7 (25)
  Treatment-related TEAE Rash maculo-papular, Grade ≥3: 1 (4)
  Treatment-related TEAE Rash, Any Grade: 13 (46)
  Treatment-related TEAE Rash, Grade ≥3: 0
  Treatment-related TEAE Stomatitis, Any Grade: 6 (21)
  Treatment-related TEAE Stomatitis, Grade ≥3: 2 (7)
  Treatment-related TEAE Vomiting, Any Grade: 10 (36)
  Treatment-related TEAE Vomiting, Grade ≥3: 2 (7)
[5]; 80 mg total daily dose (n=9)
  Best confirmed response: Not evaluated: 0 n (%)
  Best confirmed response: Progressive disease: 1 (11) n (%)
  Best confirmed response: Stable disease: 6 (67) n (%)
[5]; [11]
  Best confirmed response: Complete response: 1 (11) n (%)
  Best confirmed response: Partial response: 1 (11) n (%)
[5]; 120 mg daily (4/21)
  confirmed ORR: 19%
[5]; 120 mg daily (n=21)
  Best confirmed response: Complete response: 1 (5) n (%)
  Best confirmed response: Not evaluated: 3 (14) n (%)
  Best confirmed response: Partial response: 3 (14) n (%)
  Best confirmed response: Progressive disease: 3 (14) n (%)
  Best confirmed response: Stable disease: 11 (52) n (%)
[5]; 160 mg daily (12/28; 95% CI 24–63%)
  investigator-assessed confirmed ORR: 43%
[5]; 160 mg daily (24/28; 95% CI 67–96%)
  disease control rate: 86%
[5]; 160 mg daily (n=28)
  Best confirmed response: Complete response: 0 n (%)
  Best confirmed response: Not evaluated: 2 (7) n (%)
  Best confirmed response: Partial response: 12 (43) n (%)
  Best confirmed response: Progressive disease: 2 (7) n (%)
  Best confirmed response: Stable disease: 12 (43) n (%)
[5]; 160 mg daily, 28 EGFRex20ins patients (95% CI 4.4–15.6)
  median PFS: 7.3 months and 7 months
[5]; 160 mg daily, 28 EGFRex20ins patients (95% CI 5.0–not reached)
  median duration of response in confirmed responders: 14 months and 13.9 months
[5]; 160 mg daily, 28 EGFRex20ins patients (95% CI 16–53%)
  12-month event-free rate (PFS): 34%
[5]; 160 mg daily, patients with baseline brain metastases (3/12; 95% CI 5–57%)
  investigator-assessed confirmed ORR: 25%
[5]; 160 mg daily, patients with baseline brain metastases (95% CI 1.8–15.9)
  median investigator-assessed PFS: 3.7 months
[5]; 160 mg daily, patients with baseline brain metastases (95% CI 3–52%)
  12-month event-free rate (PFS): 23%
[5]; 160 mg daily, patients without baseline brain metastases (9/16; 95% CI 30–80%)
  investigator-assessed confirmed ORR: 56%
[5]; 160 mg daily, patients without baseline brain metastases (95% CI 5.0–16.6)
  median duration of response in confirmed responders: 13.8 months
[5]; 160 mg daily, patients without baseline brain metastases (95% CI 18–66%)
  12-month event-free rate (PFS): 43%
[5]; 5–40 mg daily (0/12)
  confirmed ORR: 0%
[5]; 5–40 mg daily (n=12)
  Best confirmed response: Complete response: 0 n (%)
  Best confirmed response: Not evaluated: 2 (17) n (%)
  Best confirmed response: Partial response: 0 n (%)
  Best confirmed response: Progressive disease: 7 (58) n (%)
  confirmed ORR: 0 [0–26] n (%) [95% CI]
  Best confirmed response: Stable disease: 3 (25) n (%)
[5]; 80-mg total daily dose (2/9)
  confirmed ORR: 22%

B1: amivantamab: an intravenous bispecific antibody that targets EGFR and MET (antibody, chains of the INN, looked up, V domains shown)
VH: QVQLVESGGGVVQPGRSLRLSCAASGFTFSTYGMHWVRQAPGKGLEWVAVIWDDGSYKYYGDSVKGRFTISRDNSKNTLYLQMNSLRAEDTAVYYCARDGITMVRGVMKDYFDYWGQGTLVTVSS
VL: AIQLTQSPSSLSASVGDRVTITCRASQDISSALVWYQQKPGKAPKLLIYDASSLESGVPSRFSGSESGTDFTLTISSLQPEDFATYYCQQFNSYPLTFGGGTKVEIK
VH2: QVQLVQSGAEVKKPGASVKVSCETSGYTFTSYGISWVRQAPGHGLEWMGWISAYNGYTNYAQKLQGRVTMTTDTSTSTAYMELRSLRSDDTAVYYCARDLRGTNYFDYWGQGTLVTVSS
VL2: DIQMTQSPSSVSASVGDRVTITCRASQGISNWLAWFQHKPGKAPKLLIYAASSLLSGVPSRFSGSGSGTDFTLTISSLQPEDFATYYCQQANSFPITFGQGTRLEIK
[6]; [12]
  investigator-assessed response rate (ORR): 36%
  median PFS: 8.3 months
[6]; patients with NSCLC with EGFRex20ins and other EGFR mutations
  median PFS: 8.3
